In ChEMBL document CHEMBL4138106, “Indole-coumarin-thiadiazole hybrids: An appraisal of their MCF-7 cell growth inhibition, apoptotic, antimetastatic and computational Bcl-2 binding potential” (Eur J Med Chem, 2017):
Active and inactive are the calls of the source.

Experiments:
MCF7 [1] = experiment: Inhibition of cell migration of human MCF7 cells after 24 hrs by inverted microscopy based monolayer wound healing migration assay; assay type: functional
Method in brief: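 About 1×10^5 MCF-7 cells/well grown in DMEM to 80% confluence, then a single scratch made. Debris washed off with PBS and cells treated with test compound, with vincristine as positive control and a vehicle control. Wound gap imaged at 0, 24 and 48 h by inverted microscopy with a stage and eyepiece micrometer. Run in triplicate.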

MCF7 [2] = experiment: Induction of apoptosis in human MCF7 cells assessed as nuclear fragmented DNA formation at 10 uM after 24 hrs by Hoechst 33342 staining based bright blue field inverted fluorescence microscopic analysis; assay type: functional, cell-based
Method in brief: (§1)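 Treated MCF-7 cells were incubated for 10 min with Hoechst 33342 stock diluted 1:2,000 in PBS. Nuclei were examined by inverted fluorescence microscopy for condensation and fragmentation, compared with vehicle-control cells.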

Vero = experiment: Cytotoxicity against African green monkey Vero cells assessed as growth inhibition after 48 hrs by MTT assay; assay type: cell-based; conditions: Chlorocebus sabaeus
Method in brief: (§2)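 Cells grown in DMEM with 10% FBS plus antibiotics at 37 °C under 5% CO2. 5×10^3 cells/well seeded and cultured overnight, then exposed to a range of concentrations for 48 h. Working dilutions made in DMEM from 25 mM DMSO stocks, with DMSO vehicle controls and vincristine as positive control. MTT at 1 mg/mL for 4 h, formazan dissolved in DMSO, A570. Viability taken relative to vehicle after blank subtraction.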

MCF7 [3] = experiment: Induction of apoptosis in human MCF7 cells assessed as deviations in cell morphology at 10 uM after 24 hrs by Acridine orange-ethidium bromide dual staining based fluorescence microscopic analysis; assay type: functional
MCF7 [4] = experiment: Induction of apoptosis in human MCF7 cells assessed as formation of apoptotic body at 10 uM after 24 hrs by Acridine orange-ethidium bromide dual staining based fluorescence microscopic analysis; assay type: functional, cell-based
MCF7 [5] = experiment: Induction of apoptosis in human MCF7 cells assessed as nuclear chromatin condensation at 10 uM after 24 hrs by Hoechst 33342 staining based bright blue field inverted fluorescence microscopic analysis; assay type: functional, cell-based; method in brief: as §1
MCF7 [6] = experiment: Induction of apoptosis in human MCF7 cells assessed as cell shrinkage at 10 uM after 24 hrs by Acridine orange-ethidium bromide dual staining based fluorescence microscopic analysis; assay type: functional
MCF7 [7] = experiment: Induction of apoptosis in human MCF7 cells assessed as condensed chromatin formation at 10 uM after 24 hrs by Acridine orange-ethidium bromide dual staining based fluorescence microscopic analysis; assay type: functional, cell-based
Method in brief: (§3)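 MCF-7 cells in 96-well plates exposed to test compound for 24 h at 37 °C in 5% CO2. Gross morphology first checked by phase contrast. Medium then removed and acridine orange (7.5 μg)/ethidium bromide (25 μg) stain added. Cells viewed by fluorescence microscopy through an FITC filter and scored as viable, early apoptotic, late apoptotic or nonviable by colour and nuclear form, against vehicle control.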

MCF7 [8] = experiment: Induction of apoptosis in human MCF7 cells assessed as early apoptotic cells at 10 uM after 24 hrs by Acridine orange-ethidium bromide dual staining based fluorescence microscopic analysis; assay type: functional, cell-based; method in brief: as §3
MCF7 [9] = experiment: Cytotoxicity against human MCF7 cells assessed as growth inhibition after 48 hrs by MTT assay; assay type: functional, cell-based; conditions: MCF7, 48 h; method in brief: as §2
MCF7 [10] = experiment: Induction of apoptosis in human MCF7 cells assessed as expression in caspase 8 at 10 uM after 24 hrs by spectrofluorimetric analysis; assay type: functional, cell-based
Method in brief: (§4)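 Initiator caspases 2, 8 and 9 measured in MCF-7 cells after 24 h exposure to 10 μM, using a fluorogenic caspase profiling kit (ex 380/em 460 nm). Signals normalized to vehicle control, set as 1, and expressed as fold change. Mean ± SD of three independent trials.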

MCF7 [11] = experiment: Induction of apoptosis in human MCF7 cells assessed as expression in caspase 2 at 10 uM after 24 hrs by spectrofluorimetric analysis; assay type: functional, cell-based; method in brief: as §4
MCF7 [12] = experiment: Induction of apoptosis in human MCF7 cells assessed as chromatin condensation at 10 uM after 24 hrs by APOPercentage dye based light microscopic analysis; assay type: functional, cell-based
Method in brief: (§5)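 1×10^4 MCF-7 cells grown 48 h to sub-confluence in 96-well plates, then exposed for 24 h. Medium replaced with medium containing APOPercentage dye (phosphatidylserine exposure) for 1 h. Purple-red cells imaged by light microscopy. Cells then lysed and released dye read at 550 nm, against vehicle control.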

MCF7 [13] = experiment: Induction of apoptosis in human MCF7 cells assessed as loss of cell membrane integrity at 10 uM after 24 hrs by Acridine orange-ethidium bromide dual staining based fluorescence microscopic analysis; assay type: functional
MCF7 [14] = experiment: Induction of apoptosis in human MCF7 cells assessed as fragmented nuclei formation at 10 uM after 24 hrs by Acridine orange-ethidium bromide dual staining based fluorescence microscopic analysis; assay type: functional, cell-based; method in brief: as §3
MCF7 [15] = experiment: Induction of apoptosis in human MCF7 cells assessed as condensed nuclei formation at 10 uM after 24 hrs by Acridine orange-ethidium bromide dual staining based fluorescence microscopic analysis; assay type: functional, cell-based; method in brief: as §3
MCF7 [16] = experiment: Induction of apoptosis in human MCF7 cells assessed as late apoptotic cells at 10 uM after 24 hrs by fluorescein-12-dUTP/propidium iodide staining based TUNEL assay; assay type: functional, cell-based
Method in brief: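 About 1×10^5 MCF-7 cells/well in 24-well plates treated for 24 h. Cells fixed in 4% paraformaldehyde and permeabilized with 0.2% Triton X-100. Labelled with 50 µM fluorescein-12-dUTP and rTdT for 1 h at 37 °C, stopped with 2×SSC, counterstained with 1 mg/mL propidium iodide. Green TUNEL-positive nuclei scored by fluorescence microscopy.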

MCF7 [17] = experiment: Induction of apoptosis in human MCF7 cells assessed as reduction in cell volume at 10 uM after 24 hrs by APOPercentage dye based light microscopic analysis; assay type: functional; method in brief: as §5
MCF7 [18] = experiment: Induction of apoptosis in human MCF7 cells assessed as late apoptotic cells at 10 uM after 24 hrs by Acridine orange-ethidium bromide dual staining based fluorescence microscopic analysis; assay type: functional, cell-based; method in brief: as §3
MCF7 [19] = experiment: Induction of apoptosis in human MCF7 cells assessed as dead cells at 10 uM after 24 hrs by Acridine orange-ethidium bromide dual staining based fluorescence microscopic analysis; assay type: functional, cell-based; method in brief: as §3
MCF7 [20] = experiment: Induction of apoptosis in human MCF7 cells assessed as expression in caspase 9 at 10 uM after 24 hrs by spectrofluorimetric analysis; assay type: functional, cell-based; method in brief: as §4

C/C(=N/c1nnc(CCCc2c[nH]c3ccccc23)s1)c1cc2cc(Br)ccc2oc1=O
inactive: Activity (MCF7 [11])
116 µM: IC50 (Vero)
active: inhibition (MCF7 [1]) | Activity (MCF7 [2]) | Activity (MCF7 [3]) | Activity (MCF7 [4]) | Activity (MCF7 [5]) | Activity (MCF7 [6]) | Activity (MCF7 [7]) | Activity (MCF7 [8]) | Activity (MCF7 [10]) | Activity (MCF7 [12]) | Activity (MCF7 [13]) | Activity (MCF7 [14]) | Activity (MCF7 [15]) | Activity (MCF7 [16]) | Activity (MCF7 [17]) | Activity (MCF7 [18]) | Activity (MCF7 [19]) | Activity (MCF7 [20])
8.01 µM: IC50 (MCF7 [9])

C/C(=N/c1nnc(Cc2c[nH]c3ccccc23)s1)c1cc2cc(Br)ccc2oc1=O
82.1 µM: IC50 (MCF7 [9])
113 µM: IC50 (Vero)

C/C(=N/c1nnc(CCc2c[nH]c3ccccc23)s1)c1cc2cc(Br)ccc2oc1=O
36.1 µM: IC50 (MCF7 [9])
43.1 µM: IC50 (Vero)
